The target in series [1] is Replicase polyprotein 1ab (Severe acute respiratory syndrome coronavirus 2) (UniProt P0DTD1). As to the kind of experiment: Inhibition of recombinant hexa-His tagged SARS-COV2 main protease expressed in Escherichia coli upto 30 uM using Dabcyl-KTSAVLQISGFRKM-E(Edans)-NH2 as substrate preincubated for 15 mins followed by substrate addition and measured after 1 hr by FRET assay. The following applies: time 75.0 min. The gist of the method: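 Fluorescence (ex 340/em 475 nm) was read every 38 s for 1 h. IC50 came from initial velocities, in duplicate.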

The target is the same in series [2]. As to the kind of experiment: Binding affinity to recombinant hexa-His tagged SARS-COV2 main protease expressed in Escherichia coli incubated for 1 hr by SDS-PAGE gel electrophoresis method. In short, it runs like this: (§1)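 E. coli-expressed Mpro was incubated with Alk-4d or Alk-4i at 30 °C for 1 h. Click chemistry followed at room temperature for 1 h in the dark, with final 25 μM TAMRA-azide, 1 mM TCEP, 100 μM THPTA and 1 mM CuSO4. Samples were boiled, run on 4–20% SDS-PAGE, scanned at ex 532/em 600 nm, and silver-stained to check loading.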

The target is the same in series [3]. Put plainly: Binding affinity to recombinant hexa-His tagged SARS-COV2 main protease expressed in Escherichia coli pretreated with (1R,2S,5S)-3-((S)-3,3-dimethyl-2-(2,2,2-trifluoroacetamido)butanoyl)-6,6-dimethyl-N-((S)-1-((S)-2-oxopyrrolidin-3-yl)but-3-yn-2-yl)-3-azabicyclo[3.1.0]hexane-2-carboxamide followed by compound addition by SDS-PAGE gel electrophoresis method.

Series [4] has the same target. Put plainly: Binding affinity to recombinant hexa-His tagged SARS-COV2 main protease expressed in Escherichia coli pretreated with nirmatrelvir followed by compound addition by SDS-PAGE gel electrophoresis method.
The target is the same in series [5]. Put plainly: Binding affinity to recombinant hexa-His tagged SARS-COV2 main protease expressed in HEK293T cells by in-gel fluorescence analysis. Format: cell-based. In short, it runs like this:
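HEK293T cells were transiently transfected with an Mpro plasmid. At 24 h post-transfection, they were treated with probe (from a 1000× DMSO stock) in fresh DMEM/10% FBS. Cells were washed, lysed in NP40 buffer and normalised to 1 mg/mL protein. Lysates were click-conjugated to TAMRA-azide, then analysed by SDS-PAGE and fluorescence imaging.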

Series [6] has the same target. As to the kind of experiment: Binding affinity to recombinant hexa-His tagged SARS-COV2 main protease expressed in Escherichia coli at 10 uM pretreated with (1R,2S,5S)-3-((S)-3,3-dimethyl-2-(2,2,2-trifluoroacetamido)butanoyl)-6,6-dimethyl-N-((S)-5,5,5-trifluoro-1-((S)-2- oxopyrrolidin-3-yl)pent-3-yn-2-yl)-3-azabicyclo[3.1.0]hexane-2-carboxamide. The gist of the method: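 Competition labeling: recombinant Mpro (1 μg) was […] competitor and clickable probe at the indicated concentrations, at 30 °C for 1 h. TAMRA-azide click reaction, SDS-PAGE and in-gel fluorescence imaging (ex 532/em 600 nm) followed.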

The target is the same in series [7]. Put plainly: Binding affinity to recombinant hexa-His tagged SARS-COV2 main protease expressed in Escherichia coli at 300 nM by in-gel fluorescence analysis. In short, it runs like this: as §1
Series [8] shares this target. Put plainly: Binding affinity to SARS-COV2 main protease at 30 uM preincubated with nirmatrelvir followed by compound addition measured over 6 hrs. The gist of the method:
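Pulse-chase competition: recombinant Mpro was pretreated with 1.5 μM nirmatrelvir at 30 °C, then given 30 μM Alk-4i probe for various times. Click conjugation to TAMRA-azide was followed by SDS-PAGE and in-gel fluorescence (ex 532, em 600 nm). The nirmatrelvir dissociation half-life was derived from the labeling curve.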

The next series has as its system HEK293T. As to the kind of experiment: Binding affinity to proteome in HEK293T cells at 10 uM after 5 hrs. The following applies: Homo sapiens. Format: cell-based. The gist of the method: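 Parental HEK293T cells were treated with clickable probe at various concentrations for 5 h. Cells were harvested and lysed in NP40 buffer, and protein was normalised to 1 mg/mL. Lysates were click-conjugated to TAMRA azide, resolved by SDS-PAGE and imaged for in-gel fluorescence.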

The test system of series [9] is SARS-CoV-2. As to the kind of experiment: Antiviral activity against SARS-CoV-2 infected in HeLa cells expressing ACE2 pre-infected for 1 hr followed by compound addition and measured after 24 hrs. The series is classed as functional, organism-based. Conditions: Severe acute respiratory syndrome coronavirus 2.
Another series concerns HeLa. Put plainly: Cytotoxicity against human HeLa cells expressing ACE2 upto 10 uM after 20 hrs by Cell Titer-Glo luminescent cell viability assay. The series is classed as toxicity, cell-based. Background: In ATP-based viability assays light output follows the ATP content of the culture.
Series [10] addresses Cathepsin B (Homo sapiens) (UniProt P07858). As to the kind of experiment: Inhibition of human cathepsin B upto 40 uM preincubated for 20 mins. In short, it runs like this: (§2)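 Z-FR-AMC was added at 10 μM. Fluorescence (ex 355/em 460 nm) was read at room temperature every 5 min for 2 h, and initial velocities came from the linear portion.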
Series [11] deals with T1, Cathepsin K (Homo sapiens) (UniProt P43235).
T1 sequence (whole entry): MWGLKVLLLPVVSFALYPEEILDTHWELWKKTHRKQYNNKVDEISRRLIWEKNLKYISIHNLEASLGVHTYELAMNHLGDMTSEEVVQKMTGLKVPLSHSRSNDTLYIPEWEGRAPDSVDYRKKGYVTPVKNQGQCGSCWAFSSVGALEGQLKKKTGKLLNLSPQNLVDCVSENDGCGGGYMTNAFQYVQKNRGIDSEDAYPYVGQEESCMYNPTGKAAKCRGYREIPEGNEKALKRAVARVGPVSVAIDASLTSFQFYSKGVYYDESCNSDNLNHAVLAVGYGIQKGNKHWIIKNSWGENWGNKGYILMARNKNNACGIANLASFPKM
Put plainly: Inhibition of human cathepsin K upto 40 uM preincubated for 20 mins. In short, it runs like this:
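Recombinant cathepsin K (0.042 nM) was preincubated with compound for 20 min in 50 mM NaOAc pH 5.5, 5 mM EDTA, 0.005% Triton X-100, 5 mM DTT and 1% DMSO. Z-FR-AMC was added at 5 μM. Fluorescence (ex 355/em 460 nm) was read at room temperature every 5 min for 2 h, and initial velocities came from the linear portion.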

Series [12] has as its target Procathepsin L (Homo sapiens) (UniProt P07711). Put plainly: Inhibition of human cathepsin L upto 40 uM preincubated for 20 mins. In short, it runs like this: as §2
The test system of series [13] is SARS-CoV-2. As to the kind of experiment: Antiviral activity against SARS-CoV-2 infected in HeLa cells expressing ACE2 at 3 uM pre-infected for 1 hr followed by compound addition and measured after 24 hrs by RT-qPCR analysis. The series is classed as functional, Severe acute respiratory syndrome coronavirus 2. On the technique in general: In qPCR the cycle at which signal appears reflects the starting amount.

Active and inactive are the calls of the source. No cut-off for these calls is given here. Residues, ends and D or L forms follow the SMILES beside them. *: point of attachment. Cbz = O=C(OCc1ccccc1)*

Chain of Procathepsin L (Homo sapiens) (P07711 114-333 limits assumed): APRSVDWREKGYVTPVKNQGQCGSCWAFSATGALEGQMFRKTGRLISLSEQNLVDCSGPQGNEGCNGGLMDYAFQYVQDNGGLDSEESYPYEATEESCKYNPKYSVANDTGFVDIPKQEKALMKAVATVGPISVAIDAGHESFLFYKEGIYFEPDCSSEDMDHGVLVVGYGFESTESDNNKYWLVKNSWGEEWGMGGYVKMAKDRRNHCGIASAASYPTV

On to `CC(C)C[C@H](NC(=O)OCc1ccccc1)C(=O)N[C@H](C=O)CCC(N)=O` (Cbz-Leu-Gln-aldehyde), for which the inhibition entry in series [1] was “inactive”.
For `C#CC[C@H](NC(=O)C(F)(F)F)C(=O)N1C[C@H]2[C@@H]([C@H]1C(=O)N[C@H](C#C)C[C@@H]1CCNC1=O)C2(C)C`, the outcome in series [2] was Active. For the same compound, the outcome in series [3], in [4] and in series [6] was inactive. Further, the Activity result in series [5] was “Dose-Dependent Effect”.
As for `C#CC[C@H](NC(=O)C(F)(F)F)C(=O)N1C[C@H]2[C@@H]([C@H]1C(=O)N[C@H](C#CC(F)(F)F)C[C@@H]1CCNC1=O)C2(C)C`, the outcome (in series [7]; in series [8]; in the series on HEK293T) was Active.
As for `CC(C)C[C@H](NC(=O)OCc1ccccc1)C(=O)N[C@H](C#N)CCC(N)=O`, in series [1], the inhibition result is “inactive”.
Consider `CC(C)(C)[C@H](NC(=O)C(F)(F)F)C(=O)N1C[C@H]2[C@@H]([C@H]1C(=O)N[C@H](C#CC(F)(F)F)C[C@@H]1CCNC1=O)C2(C)C`, for which the Activity entry was “Dose-Dependent Effect” with SARS-CoV-2 [9] and “Non-Toxic” with HeLa.
As for `C#C[C@H](C[C@@H]1CCNC1=O)NC(=O)[C@@H]1[C@@H]2[C@H](CN1C(=O)[C@@H](NC(=O)C(F)(F)F)C(C)(C)C)C2(C)C`, the inhibition entry in series [10], in series [11] and in series [12] was “inactive” in each case. Moreover, the Activity entry in the series with SARS-CoV-2 [9] is “Dose-Dependent Effect”; with SARS-CoV-2 [13] it was 100%.

The values are drawn from ChEMBL document CHEMBL5365428, “Alkyne as a Latent Warhead to Covalently Target SARS-CoV-2 Main Protease” (J Med Chem, 2023).
